Source: ChEMBL document CHEMBL2057095, “Discovery and SAR of orally efficacious tetrahydropyridopyridazinone PARP inhibitors for the treatment of cancer” (Bioorg Med Chem, 2012)

What was measured:
Mus musculus [1] = assay: Antitumor activity against B16F10 tumor xenografted in C57BL/6 mouse assessed as tumor growth inhibition at 50 mg/kg/day, po administered QD from day 5 to day 10 post-tumor implantation; assay type: organism-based; parameters: route oral; conditions: C57BL/6, B16-F10, po, read-out: GI
How it was run: (§1)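 Syngeneic B16F10 melanoma: 6 × 10⁴ cells in 50% matrigel injected s.c. into the flank of female C57BL/6 mice, 6–8 weeks old, 20 g. PARP inhibitor given orally on days 5–10 at 10, 30 or 60 mg/kg/day, bid. TMZ given orally at 50 mg/kg/day, qd, days 5–10. Tumor growth and body weight followed to day 21.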

Mus musculus [2] = assay: Toxicity in C57BL/6 mouse bearing B16F10 tumor assessed as body weight loss at 50 mg/kg/day, po administered QD from day 5 to day 9 post-tumor implantation relative to vehicle-treated control; assay type: organism-based; parameters: route oral; conditions: in vivo
How it was run: (§2)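 Syngeneic B16F10 model: 6 × 10⁴ cells with 50% matrigel implanted s.c. into the flank of female C57BL/6 mice (6–8 weeks, 20 g). […] TMZ given orally at 50 mg/kg/day once daily over the same days. Tumor growth and body weight monitored.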

Mus musculus [3] = assay: Toxicity in C57BL/6 mouse bearing B16F10 tumor assessed as body weight loss at 50 mg/kg/day, po administered QD from day 5 to day 10 post-tumor implantation relative to vehicle-treated control; assay type: organism-based; parameters: route oral; conditions: in vivo; how it was run: as §1
[4] = (§3) Clearance in mouse at 10 mg/kg, po and 3 mg/kg, iv; assay type: ADME, organism-based; conditions: in vivo
How it was run: (§4)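 Standard mouse PK: oral dose of 10 mg/kg and intravenous dose of 3 mg/kg; plasma concentrations determined up to 8 h.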

Mus musculus [5] = assay: (§5) Toxicity in C57BL/6 mouse bearing B16F10 tumor assessed as body weight loss at […], po administered BID from day 5 to day 9 post-tumor implantation co-administered with temozolomide relative to vehicle-treated control; assay type: organism-based; parameters: route oral; conditions: in vivo
Mus musculus [6] = assay: as §5; assay type: organism-based; parameters: route oral; conditions: in vivo; remark: listed apart in the source
[7] = (§6) AUC (0 to 8 hrs) in mouse at 10 mg/kg, po; assay type: ADME, organism-based, Plasma; parameters: time < 8 hr, dose 10 mg/kg, route oral; conditions: plasma; how it was run: as §4
[8] = (§7) Oral bioavailability in mouse at 10 mg/kg; assay type: ADME, organism-based; conditions: in vivo; how it was run: as §4
[9] = Cmax in mouse at 10 mg/kg, po; assay type: ADME, organism-based; parameters: dose 10 mg/kg, route oral; conditions: in vivo; how it was run: as §4
[10] = Half life in mouse at 3 mg/kg, iv; assay type: ADME, organism-based; parameters: dose 3 mg/kg, route intravenous; conditions: in vivo; how it was run: as §4
[11] = AUC (0 to 3 hrs) in mouse at 10 mg/kg, po; assay type: ADME, organism-based; parameters: time < 3 hr, dose 10 mg/kg, route oral; conditions: plasma
How it was run: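 Screening mouse PK: single oral dose of 10 mg/kg; plasma concentrations determined up to 3 h.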

Mus musculus [12] = assay: Toxicity in C57BL/6 mouse bearing B16F10 tumor assessed as body weight loss at 5 mg/kg/day, po administered BID from day 5 to day 9 post-tumor implantation co-administered with temozolomide relative to vehicle-treated control; assay type: organism-based; parameters: route oral; conditions: in vivo; how it was run: as §2
[13] = Volume of distribution at steady state in mouse at 10 mg/kg, po and 3 mg/kg, iv; assay type: ADME, organism-based; conditions: in vivo, read-out: Vdss; how it was run: as §4
B16-F10 [14] = assay: Potentiation of TMZ antitumor activity against mouse B16F10 cells xenografted in po dosed C57BL/6 mouse assessed as increase in tumor growth inhibition administered BID from day 5 to day 9 post-tumor implantation; assay type: functional, organism-based; how it was run: as §2
Mus musculus [15] = assay: as §3; assay type: ADME, organism-based; conditions: in vivo; how it was run: as §4
Mus musculus [16] = assay: as §6; assay type: ADME, organism-based, Plasma; parameters: time < 8 hr, dose 10 mg/kg, route oral; conditions: in vivo, 8 h; how it was run: as §4
Mus musculus [17] = assay: as §7; assay type: ADME, organism-based; conditions: in vivo; how it was run: as §4
B16-F10 [18] = assay: Potentiation of temozolomide-induced antitumor activity against mouse B16F10 cells xenografted in po dosed C57BL/6 mouse assessed as tumor growth inhibition administered BID from day 5 to day 10 post-tumor implantation; assay type: functional, organism-based; how it was run: as §1
Mus musculus [19] = assay: Toxicity in C57BL/6 mouse bearing B16F10 tumor assessed as body weight loss at 60 mg/kg/day, po administered BID from day 5 to day 10 post-tumor implantation co-administered with temozolomide relative to vehicle-treated control; conditions: in vivo
Mus musculus [20] = assay: Toxicity in C57BL/6 mouse bearing B16F10 tumor assessed as mortality at 10 to 30 mg/kg/day, po administered BID from day 5 to day 10 post-tumor implantation co-administered with temozolomide; assay type: organism-based; parameters: route oral; conditions: in vivo
Mus musculus [21] = assay: Toxicity in C57BL/6 mouse bearing B16F10 tumor assessed as body weight loss at 30 mg/kg/day, po administered BID from day 5 to day 10 post-tumor implantation co-administered with temozolomide relative to vehicle-treated control; assay type: organism-based; parameters: route oral; conditions: in vivo; how it was run: as §1

SMILES | Cmax [9] | half-life [10] | AUC(0-t) at 3 h [11] | Vd [13] | CL (Mus musculus [15]) | AUC (Mus musculus [16]) | F (Mus musculus [17]) | further results
Cn1nnc2c(C(N)=O)ncn2c1=O [TEMOZOLOMIDE] |  |  |  |  |  |  |  | inhibition at 50 mg/kg (Mus musculus [1]): 30%; Activity (Mus musculus [2]): 2%; Activity (Mus musculus [3]): 1%
O=C(c1cc(Cc2n[nH]c(=O)c3c2NCCC3)ccc1F)N1CCN(c2ccccn2)CC1 | 2010 ng/mL | 156 min | 2900 ng·h/mL | 7.66 L/kg |  |  |  | clearance [4]: 34 mL/min/kg; Activity (Mus musculus [5]): 3%; Activity (Mus musculus [6]): 3%; AUC(0-t) at 8 h [7]: 5950 ng·h/mL; bioavailability [8]: 67%; Activity (Mus musculus [12]): 21%; Activity (B16-F10 [14]): Dose-dependent effect
O=C(c1cc(Cc2n[nH]c(=O)c3c2NCCC3)ccc1F)N1CCN(c2ncccn2)CC1 | 5600 ng/mL | 232 min | 2900 ng·h/mL | 4.99 L/kg |  |  |  | clearance [4]: 14.8 mL/min/kg; AUC(0-t) at 8 h [7]: 9060 ng·h/mL; bioavailability [8]: 36%
O=C(c1cc(Cc2n[nH]c(=O)c3c2CCCC3)ccc1F)N1CCN(c2ccccn2)CC1 | 1090 ng/mL | 66 min |  | 9.48 L/kg | 98.7 mL/min/kg | 2700 ng·h/mL | 74% | 
O=C1CCCN1c1cc(Cc2n[nH]c(=O)c3c2NCCC3)ccc1F | 1500 ng/mL | 29.4 min |  | 5.25 L/kg | 124 mL/min/kg | 3110 ng·h/mL | 106% | Activity (B16-F10 [18]): Dose-dependent effect; Activity (Mus musculus [19]): 12%; Activity (Mus musculus [20]): Non-toxic; Activity (Mus musculus [21]): 3%
O=C(c1cc(Cc2n[nH]c(=O)c3c2NCCC3)ccc1F)N1CCN(c2ccccc2)CC1 |  |  | 2900 ng·h/mL |  |  |  |  | 
O=C1CCCC(=O)N1c1cc(Cc2n[nH]c(=O)c3c2NCCC3)ccc1F |  |  | 70 ng·h/mL |  |  |  |  | 
O=C1CCCN1c1cc(Cc2n[nH]c(=O)c3c2CCCC3)ccc1F | 140 ng/mL | 16.8 min |  | 4.78 L/kg | 195.3 mL/min/kg | 330 ng·h/mL | 13% | 
O=C(c1cc(Cc2n[nH]c(=O)c3c2CCCC3)ccc1F)N1CCN(c2ncccn2)CC1 | 1030 ng/mL | 21.6 min |  | 2.33 L/kg | 75.8 mL/min/kg | 2380 ng·h/mL | 48% | 
O=C(c1cc(Cc2n[nH]c(=O)c3c2NCCC3)ccc1F)N1CCN(C(=O)C(F)(F)F)CC1 |  |  | 70 ng·h/mL |  |  |  |  | 
CC(=O)N1CCN(C(=O)c2cc(Cc3n[nH]c(=O)c4c3NCCC4)ccc2F)CC1 |  |  | 70 ng·h/mL |  |  |  |  | 
